Data from ChEMBL document CHEMBL1629459, “Microarray and molecular analyses of the azole resistance mechanism in Candida glabrata oropharyngeal isolates” (2010).

Experiments:
Format in all cases: functional
[1] = test system: Nakaseomyces glabratus; assay: Antifungal activity against Candida glabrata isolate Cg4R with CgPDR1 S391L mutant
Summary of the method: (§1)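 Fluconazole susceptibility by modified CLSI (NCCLS) broth microdilution. Medium was buffered RPMI with 2% glucose added. Inoculum was 250 cells per well, incubated at 37°C for 48 h. MIC was read as the concentration giving 80% growth reduction (MIC80). Clinical oropharyngeal isolates were cultured on YPD or on minimal medium (yeast nitrogen base plus 2% glucose).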

[2] = test system: Nakaseomyces glabratus; assay: Antifungal activity against Candida glabrata isolate Cg1S; summary of the method: as §1
[3] = test system: Nakaseomyces glabratus; assay: Antifungal activity against Candida glabrata isolate Cg6R with CgPDR1 G943S mutant; summary of the method: as §1
[4] = test system: Nakaseomyces glabratus; assay: Antifungal activity against Candida glabrata isolate Cg3S; summary of the method: as §1
[5] = test system: Nakaseomyces glabratus; assay: Antifungal activity against Candida glabrata isolate Cg16R with CgPDR1 R772I mutant; summary of the method: as §1
[6] = test system: Nakaseomyces glabratus; assay: Antifungal activity against Candida glabrata isolate Cg12R with CgPDR1 G348A mutant; summary of the method: as §1
[7] = test system: Nakaseomyces glabratus; assay: Antifungal activity against Candida glabrata isolate Cg14R with CgPDR1 N764I mutant; summary of the method: as §1
[8] = test system: Nakaseomyces glabratus; assay: Antifungal activity against Candida glabrata isolate Cg11S; summary of the method: as §1
[9] = test system: Nakaseomyces glabratus; assay: Antifungal activity against Candida glabrata isolate Cg2R with CgPDR1 F575L mutant; summary of the method: as §1
[10] = test system: Nakaseomyces glabratus; assay: Antifungal activity against Candida glabrata isolate Cg18R with CgPDR1 L344S mutant; summary of the method: as §1
[11] = test system: Nakaseomyces glabratus; assay: Antifungal activity against Candida glabrata isolate Cg8R with CgPDR1 W297S; summary of the method: as §1
[12] = test system: Nakaseomyces glabratus; assay: Antifungal activity against Candida glabrata isolate Cg17S; summary of the method: as §1
[13] = test system: Nakaseomyces glabratus; assay: Antifungal activity against Candida glabrata isolate Cg13S; summary of the method: as §1
[14] = test system: Nakaseomyces glabratus; assay: Antifungal activity against Candida glabrata isolate Cg5S; summary of the method: as §1
[15] = test system: Nakaseomyces glabratus; assay: Antifungal activity against Candida glabrata isolate Cg21S; summary of the method: as §1
[16] = test system: Nakaseomyces glabratus; assay: Antifungal activity against Candida glabrata isolate Cg22R with CgPDR1 L280F mutant; summary of the method: as §1
[17] = test system: Nakaseomyces glabratus; assay: Antifungal activity against Candida glabrata isolate Cg7S; summary of the method: as §1
[18] = test system: Nakaseomyces glabratus; assay: Antifungal activity against Candida glabrata isolate Cg15S; summary of the method: as §1

Measured: MIC80

OC(Cn1cncn1)(Cn1cncn1)c1ccc(F)cc1F [FLUCONAZOLE]
16 µg/mL: [2] | [18]
64 µg/mL: [13]
32 µg/mL: [4] | [8] | [12] | [14] | [15] | [17]
512 µg/mL: [11]
128 µg/mL: [5] | [9]
256 µg/mL: all other assays above
